From ChEMBL document CHEMBL1914308, “N-fused imidazoles as novel anticancer agents that inhibit catalytic activity of topoisomerase IIα and induce apoptosis in G1/S phase” (J Med Chem, 2011)
Active and inactive are the calls of the source. The calls are words filed in the database; no cut-off is given here.

Experiments:
HEK293 [1] = assay: Induction of cell cycle arrest in human HEK293 cells assessed as accumulation at G1 phase at 35 uM after 48 hrs by propidium iodide staining-based FACS analysis (reference value: 61 +/- 0.9%); type: functional
HEK293 [2] = assay: Induction of apoptosis in human HEK293 cells assessed as apoptotic cells at 35 uM after 48 hrs by propidium iodide staining-based FACS analysis (reference value: 4.88 +/- 0.8%); type: functional
HEK293 [3] = assay: Induction of cell cycle arrest in human HEK293 cells assessed as accumulation at G1 phase at 15 uM after 48 hrs by propidium iodide staining-based FACS analysis (reference value: 61 +/- 0.9%); type: functional
HEK293 [4] = assay: Anticlonogenic activity against human HEK293 cells after 48 hrs by crystal violet staining; type: functional; conditions: HEK293, 48 h, read-out: LC50 (the source's name)
In short: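 HEK 293 and Vero cells were grown in DMEM with 10% FBS and 1% penicillin/streptomycin at 37 °C in 5% CO₂. At 60–70% confluence they were exposed for 48 h to a range of concentrations, diluted in DMEM from 100 mM DMSO stocks. Colony survival is expressed as %. Values are mean ± SD of three independent experiments; LC₅₀ is the concentration killing half the cells.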

[5] = target: T1, DNA topoisomerase 2-alpha (Homo sapiens, UniProt P11388); assay: Competitive inhibition of human topoisomerase-2 alpha-ATPase activity by Lineweaver-Burk assay in presence of 200 to 520 uM ATP
In short: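 Compound at 0, 50, 100, 150 μM, each with ATP at 200–520 μM; 20 min at 37 °C. Released phosphate read by malachite green at OD 620 nm; Lineweaver–Burk analysis, Ki from slope replot.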

[6] = target: T1, DNA topoisomerase 2-alpha; assay: Inhibition of etoposide poisoning activity against human recombinant DNA topoisomerase 2alpha assessed as enhancement of in relaxation of supercoiled plasmid pBR322 DNA at 200 uM after 30 mins by agarose gel electrophoresis in presence of etoposide
HEK293 [7] = assay: Cytotoxicity against human HEK293 cells assessed as cell survival at 12 uM after 24 hrs by MTT assay; type: functional, cell-based
HEK293 [8] = assay: Induction of cell cycle arrest in human HEK293 cells assessed as accumulation at S phase at 25 uM after 48 hrs by propidium iodide staining-based FACS analysis (reference value: 16.91 +/- 1.0%); type: functional
HEK293 [9] = assay: Induction of apoptosis in human HEK293 cells assessed as increase in Bax protein expression at 15 to 25 uM after 48 hrs by Western blot analysis; type: functional, cell-based
In short: (§1)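 Whole-cell extracts from HEK 293 cells after 48 h at graded concentrations, Western blotted for caspase-3, Bax, Bcl-XL and PARP (cleaved 86 kDa fragment); β-actin as loading control.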

HEK293 [10] = assay: Induction of cell cycle arrest in human HEK293 cells assessed as accumulation at sub-G0 phase after 48 hrs by propidium iodide staining-based FACS analysis; type: functional
HEK293 [11] = assay: Induction of apoptosis in human HEK293 cells assessed as increase in apoptotic nuclei at 25 uM after 48 hrs by DAPI staining-based fluorescence microscopic analysis; type: functional
In short: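 HEK 293 cells exposed 48 h to 0, 15, 25 or 35 μM, nuclei stained with DAPI and apoptotic nuclei counted by fluorescence imaging; three replicates.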

[12] = target: T1, DNA topoisomerase 2-alpha; assay: Inhibition of topoisomerase 2 alpha-mediated DNA relaxation activity in human HEK293 cells assessed as increase in supercoiled DNA at 35 uM […] by agarose gel electrophoresis; type: cell-based
[13] = Cytotoxicity activity against african green monkey Vero assessed as cell survival at 100 uM after 48 hrs by MTT assay; type: cell-based; conditions: chlorocebus sabaeus, Vero cells; read-out: Activity
In short: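 MTT survival of HEK 293 and Vero cells after 48 h with compound at graded concentrations. DMEM, 10% FBS, 37 °C, 5% CO2; dilutions in DMEM from 100 mM DMSO stock, added at 60–70% confluence. Mean ± SD of three independent experiments.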

HEK293 [14] = assay: Induction of cell cycle arrest in human HEK293 cells assessed as accumulation at G2/M phase at 35 uM after 48 hrs by propidium iodide staining-based FACS analysis (reference value: 7.5 +/- 1.0%); type: functional
HEK293 [15] = assay: Induction of cell cycle arrest in human HEK293 cells assessed as accumulation at S phase at 35 uM after 48 hrs by propidium iodide staining-based FACS analysis (reference value: 16.91 +/- 1.0%); type: functional
Vero = assay: Cytotoxicity activity against african green monkey Vero assessed as cell survival at 12 uM after 48 hrs by MTT assay; type: cell-based; conditions: chlorocebus sabaeus
[16] = target: T1, DNA topoisomerase 2-alpha; assay: Inhibition of topoisomerase 2 alpha-mediated DNA relaxation activity in human HEK293 cells assessed as increase in supercoiled DNA at 35 uM after 3 to 4 hrs by agarose gel electrophoresis in presence of 20 to 250 mM ATP; type: cell-based
MCF7 = assay: Cytotoxicity against human MCF7 cells assessed as cell survival at 15 uM after 48 hrs by MTT assay; type: functional; conditions: MCF7, 48 h, read-out: Activity
In short: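 MTT survival of MCF 7 breast cancer cells, with MCF 10A as normal comparator; 48 h exposure. MCF 7 in DMEM with 10% FBS; MCF 10A in DMEM/F-12 with 10% FBS plus hydrocortisone, cholera toxin, insulin, EGF and L-glutamine. Mean ± SD of three independent experiments.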

HEK293 [17] = assay: Induction of apoptosis in human HEK293 cells assessed as increase in caspase 3 expression at 15 to 25 uM after 48 hrs by Western blot analysis; type: functional, cell-based; in short: as §1
HEK293 [18] = assay: Cytotoxicity against human HEK293 cells assessed as cell survival after 48 hrs by MTT assay; type: functional; conditions: HEK293, 48 h, read-out: LC50 (the source's name)
In short: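 HEK 293 cells were cultured in DMEM with 10% FBS and antibiotics at 37 °C in 5% CO₂. At 60–70% confluence they were treated for 48 h with various concentrations, diluted in DMEM from 100 mM DMSO stocks. Survival was read by MTT. LC₅₀ is the concentration killing 50% of cells. Data are mean ± SD of three independent experiments.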

HEK293 [19] = assay: Induction of cell cycle arrest in human HEK293 cells assessed as accumulation at G2/M phase at 15 uM after 48 hrs by propidium iodide staining-based FACS analysis (reference value: 7.5 +/- 1.0%); type: functional
HEK293 [20] = assay: Induction of cell cycle arrest in human HEK293 cells assessed as accumulation at S phase at 15 uM after 48 hrs by propidium iodide staining-based FACS analysis (reference value: 16.91 +/- 1.0%); type: functional

T1 sequence (P11388 whole entry): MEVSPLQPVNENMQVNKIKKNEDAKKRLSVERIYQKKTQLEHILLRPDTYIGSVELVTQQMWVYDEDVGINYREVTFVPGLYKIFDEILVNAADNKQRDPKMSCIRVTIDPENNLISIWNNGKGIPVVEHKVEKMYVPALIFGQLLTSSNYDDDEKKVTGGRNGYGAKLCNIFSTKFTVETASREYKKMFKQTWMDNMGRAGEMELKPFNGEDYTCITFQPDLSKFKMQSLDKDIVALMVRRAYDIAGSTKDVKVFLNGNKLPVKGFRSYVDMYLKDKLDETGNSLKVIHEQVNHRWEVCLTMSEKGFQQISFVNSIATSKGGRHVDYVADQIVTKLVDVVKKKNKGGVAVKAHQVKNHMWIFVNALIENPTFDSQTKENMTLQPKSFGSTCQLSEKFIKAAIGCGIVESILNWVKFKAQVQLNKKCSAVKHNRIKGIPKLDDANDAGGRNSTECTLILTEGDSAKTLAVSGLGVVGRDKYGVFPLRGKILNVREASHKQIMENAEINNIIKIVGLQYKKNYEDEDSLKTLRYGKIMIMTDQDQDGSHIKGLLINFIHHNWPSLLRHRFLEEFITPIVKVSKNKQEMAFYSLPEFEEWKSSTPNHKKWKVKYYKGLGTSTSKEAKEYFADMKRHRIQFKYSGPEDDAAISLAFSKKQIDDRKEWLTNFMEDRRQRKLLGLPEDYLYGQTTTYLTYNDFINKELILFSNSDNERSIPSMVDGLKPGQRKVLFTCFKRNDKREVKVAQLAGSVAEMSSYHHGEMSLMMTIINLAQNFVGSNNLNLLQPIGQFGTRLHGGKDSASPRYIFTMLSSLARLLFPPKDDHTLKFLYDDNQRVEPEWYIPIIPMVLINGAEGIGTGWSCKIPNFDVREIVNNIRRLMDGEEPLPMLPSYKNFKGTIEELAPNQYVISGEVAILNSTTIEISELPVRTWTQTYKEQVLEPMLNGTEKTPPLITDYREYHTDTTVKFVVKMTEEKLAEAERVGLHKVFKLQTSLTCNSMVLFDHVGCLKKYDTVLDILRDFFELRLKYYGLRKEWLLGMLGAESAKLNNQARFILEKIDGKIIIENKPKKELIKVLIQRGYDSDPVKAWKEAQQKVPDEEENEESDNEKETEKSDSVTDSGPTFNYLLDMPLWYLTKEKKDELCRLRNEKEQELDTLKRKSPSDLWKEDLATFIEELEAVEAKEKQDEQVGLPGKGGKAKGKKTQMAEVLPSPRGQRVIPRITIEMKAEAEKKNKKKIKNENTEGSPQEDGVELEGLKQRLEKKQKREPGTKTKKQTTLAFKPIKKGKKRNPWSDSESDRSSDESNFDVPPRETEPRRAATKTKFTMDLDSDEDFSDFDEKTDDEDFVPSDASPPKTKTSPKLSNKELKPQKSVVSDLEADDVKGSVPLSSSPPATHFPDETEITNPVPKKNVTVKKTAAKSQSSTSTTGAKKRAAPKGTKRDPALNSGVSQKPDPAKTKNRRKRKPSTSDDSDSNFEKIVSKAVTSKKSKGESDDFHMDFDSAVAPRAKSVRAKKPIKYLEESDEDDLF

`CC(C)(C)Nc1c(-c2ccc(C(=O)O)cc2)nc2ccccn12` gave an Activity (HEK293 [1]) of 21.52%, an Activity (HEK293 [2]) of 49.29% and an Activity (HEK293 [3]) of 34.64%. The CC50 (HEK293 [4]) was 30 µM, the Ki [5] was 75 µM and the inhibition [6] was “inactive”. The Activity (HEK293 [7]) was “Active”, the Activity (HEK293 [8]) was 14.16% and the Activity (HEK293 [9]) was “Active”. The Activity (HEK293 [10]) was “Dose-dependent effect”, the Activity (HEK293 [11]) was 40% and the inhibition [12] was “Active”. The viability at 48 h, 100 µM [13] was < 50%, the Activity (HEK293 [14]) was 5.56% and the Activity (HEK293 [15]) was 10.07%. The Activity (Vero) was “Non-toxic”, the inhibition [16] was “inactive” and the viability at 15 µM (MCF7) was 50%. The Activity (HEK293 [17]) was “Active”, the CC50 (HEK293 [18]) was 12 µM and the Activity (HEK293 [19]) was 9.92%. It also gave an Activity (HEK293 [20]) of 13.92%.
